Assays:
[1] = tested on: murine AML cells expressing Myc cDNA; assay: Ectopic Myc cDNA expression rescue in murine AML cells; type: cell-based; conditions: murine AML cells transduced with Myc cDNA MSCV retrovirus
PDA organoids = assay: PDA organoid growth; type: cell-based, mouse; conditions: 24, 48, and 72 h, light microscopy; CellTiter Glo-3D
In short: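 PDA organoids were treated with test compound or DMSO and imaged by light microscopy at 24, 48 and 72 h. Growth was quantified with CellTiter-Glo 3D. Data are shown as mean ± SEM, and p-values came from Student's t test.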

[2] = tested on: MLL-AF9;Nras^G12D AML cells; assay: Propidium iodide staining of murine AML cells; type: cell-based; conditions: 48 h (Figure 3D)
[3] = tested on: human leukemia cell lines; assay: Proliferation assay of human leukemia cell lines; type: cell-based; conditions: 48 h, normalized to DMSO-treated cells
In short: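 Human leukemia cell lines were grown with test compound. Proliferation rate was normalised to DMSO-treated cells; n = 3, mean ± SEM.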

AsPC-1 cells = assay: Colony formation of adherent cancer cells; type: cell-based, human; conditions: dose-dependent; after 5 days of treatment
SW-480 cells = assay: Colony formation of adherent cancer cells; type: cell-based, human; conditions: dose-dependent; after 5 days of treatment
human AML cells = assay: Methylcellulose-based colony formation of human AML cells; type: cell-based; conditions: semi-solid methylcellulose (Figure 3E)
c-Kit surface expression = assay: Flow cytometric analysis of c-Kit in murine AML cells; type: cell-based; conditions: 48 h, flow cytometry
Hexim1 mRNA = assay: RT-qPCR of Hexim1 in murine AML cells; type: cell-based; conditions: 6 h treatment
MYC = assay: Western blot of MYC protein in murine AML cells; type: cell-based; conditions: murine MLL-AF9, Nras^G12D AML cells, 6 h, RVX-208 1 μM, OTX-015 1 μM, candidates 10 μM
In short: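 Whole-cell lysates were prepared after the 6 h treatment and probed for MYC by western blot. DMSO-treated cells were the vehicle control.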

[4] = tested on: murine AML cells (MLL-AF9; Nras^G12D); assay: RNA-seq and GSEA in murine AML cells; type: cell-based; conditions: RNA-seq; for mRNA levels of JQ1-rapid target genes (n = 50): relative to DMSO
[5] = tested on: BRD4 occupancy at e1-e5 Myc enhancers; assay: BRD4 ChIP-qPCR at Myc enhancers in murine AML cells; type: cell-based
BRD4 chromatin occupancy = assay: BRD4 ChIP-seq in murine AML cells; type: cell-based; conditions: regions enriched with H3K27ac
[6] = tested on: BD2 vs BD1 of BET proteins; conditions: approximately; cited from earlier work
[7] = tested on: RNA polymerase II chromatin occupancy; assay: RNA Pol II ChIP-seq in murine AML cells; type: cell-based; conditions: BRD4-occupied sites

SMILES	effect of ectopic Myc expression on drug sensitivity [1]	PDA organoid growth (PDA organoids)	proliferation of leukemia cells [2]	anti-proliferative activity in K562, NOMO-1, JURKAT, and HL-60 [3]	anti-proliferative activity in MV4-11, KASUMI-1, MOLM-13, and THP-1 [3]	clonogenic growth of AsPC-1 cells (AsPC-1 cells)	clonogenic growth of SW-480 cells (SW-480 cells)	ability to form colonies on methylcellulose (human AML cells)	c-Kit surface expression (c-Kit surface expression)	increase of Hexim1 mRNA expression (Hexim1 mRNA) [fold]	MYC protein expression (MYC)	LSC signature genes (GSEA) [4]	mRNA levels of JQ1-rapid target genes (n = 50) [4]	expression of genes close to the BBC1115-sensitive 330 regions (GSEA) ([4]; vs DMSO)	BRD4 occupancy at e1-e5 Myc enhancers [5]	BRD4 chromatin occupancy (ChIP-seq) (BRD4 chromatin occupancy)	stronger binding affinity toward BD2 than BD1 [6]	RNA Pol II chromatin binding (ChIP-seq) [7]
Cc1sc2c(c1C)C(c1ccc(Cl)cc1)=N[C@@H](CC(=O)Nc1ccc(O)cc1)c1nnc(C)n1-2 [OTX-015, birabresib]	ectopic Myc expression conferred resistance	attenuated PDA organoid growth	inhibited the proliferation of leukemia cells	minimal sensitivity	broad growth-suppressive effect	markedly inhibit clonogenic growth	markedly inhibit clonogenic growth	substantially suppressed	downregulated c-Kit	> 20	downregulated MYC protein levels	significantly suppressed the LSC signature genes	strongly downregulated all JQ1-rapid targets	significantly downregulated	impaired the occupancy of BRD4 at the e1-e5 Myc enhancers			
COc1cc(OC)c2c(=O)[nH]c(-c3cc(C)c(OCCO)c(C)c3)nc2c1 [RVX-208, apabetalone]		but not RVX-208, attenuated PDA organoid growth									only modestly affected MYC protein expression	insignificant	downregulated some but not all JQ1-rapid targets		negligible effect on the BRD4 occupancy at e1-e5	negligible	10- to 100 fold	negligible

From publication PMC10189352 (Molecular Therapy. Nucleic Acids, 2023)
